Data from ChEMBL document CHEMBL1153929, “Exploration and synthesis of curcumin analogues with improved structural stability both in vitro and in vivo as cytotoxic agents” (Bioorg Med Chem, 2009).

Tests used:
PC-3 = assay: Cytotoxicity against human PC3 cells after 72 hrs by MTT assay; format: functional, cell-based; conditions: PC-3, 72 h
Procedure, shortened: (§1)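 Cells were plated at 5000 per well in 1640 medium with 5% heat-inactivated calf serum and penicillin/streptomycin, at 37 °C and 5% CO2. After 24 h, compounds in DMSO were added at final 100, 33.3, 11.1 and 3.7 µg/ml for 72 h. MTT (5 mg/ml in 0.9% NaCl) was then added for 3 h, the formazan dissolved in DMSO, and absorbance read at 570 nm.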

[1] = Hydrolytic stability assessed as compound degradation at 2 mg in sodium dihydrogen phosphate buffered 0.3% sodium carboxymethylcellulose solution at pH 7.4 after 45 hrs by HPLC; format: physicochemical; conditions: read-out: Activity
Procedure, shortened: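 2 mg of sample was vortexed into 1 ml of 0.3% (w/v) CMCNa solution in phosphate buffer at pH 7.4 and kept in the dark at 37 °C. HPLC peak areas were recorded. Degradation = (area at 0 h − area at end time) / area at 0 h × 100%.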

HeLa = assay: Cytotoxicity against human HeLa cells after 72 hrs by MTT assay; format: functional, cell-based; procedure, shortened: as §1
KB (human) = assay: Cytotoxicity against human KB cells after 72 hrs by MTT assay
CNE = assay: Cytotoxicity against human CNE cells after 72 hrs by MTT assay; format: functional, cell-based; procedure, shortened: as §1
[2] = Cytotoxicity against human LS 174T cells after 72 hrs by MTT assay; format: functional, cell-based; conditions: LS174T; procedure, shortened: as §1
HL-60 (human) = assay: Cytotoxicity against human HL60 cells after 72 hrs by MTT assay; conditions: HL-60, 72 h
BGC-823 = assay: Cytotoxicity against human BGC823 cells after 72 hrs by MTT assay; format: functional, cell-based; conditions: BGC-823, 72 h; procedure, shortened: as §1

| SMILES | IC50 (PC-3) [µM] | degraded at 45 h [1] [%] | IC50 (HeLa) [µM] | IC50 (KB (human)) [µM] | IC50 (CNE) [µM] | IC50 [2] [µM] | IC50 (HL-60 (human)) [µM] | IC50 (BGC-823) [µM] |
| --- | --- | --- | --- | --- | --- | --- | --- | --- |
| O=C(/C=C/c1ccc(O)cc1)/C=C/c1ccc(O)cc1 | 48.9 | 0 | 217 | 41.5 |  |  |  |  |
| COc1cc(/C=C2\CC/C(=C\c3cc(OC)c(OC)c(OC)c3)C2=O)cc(OC)c1OC |  | 0 |  |  |  |  |  |  |
| CN(C)c1ccc(/C=C2\CC/C(=C\c3ccc(N(C)C)cc3)C2=O)cc1 |  | 0 |  |  |  |  |  |  |
| O=C(/C=C/c1cccs1)/C=C/c1cccs1 | 10.3 | 0 | 6.2 | 123 | 154 | 79.5 |  |  |
| C=CCOc1ccc(/C=C/C(=O)/C=C/c2ccc(OCC=C)cc2)cc1 |  | 0 |  |  |  |  | 64.6 |  |
| C=CCOc1ccc(/C=C2\CCC/C(=C\c3ccc(OCC=C)cc3)C2=O)cc1 |  | 0 |  | 85.3 |  |  |  |  |
| O=C(/C=C/c1ccc(OC2CCCCO2)cc1)/C=C/c1ccc(OC2CCCCO2)cc1 (centres undefined) | 43.4 | 0 |  |  |  |  | 0.3 |  |
| CN(C)CCCOc1ccc(/C=C2\CC/C(=C\c3ccc(OCCCN(C)C)cc3)C2=O)cc1 |  | 0 |  | 3.3 | 2.4 |  |  |  |
| COc1cc(/C=C2\CCC/C(=C\c3cc(OC)c(OC)c(OC)c3)C2=O)cc(OC)c1OC | 22.7 | 0 | 27.5 | 117 |  |  | 29.3 |  |
| O=C(/C=C/C=C/c1ccccc1)/C=C/C=C/c1ccccc1 |  | 0 |  |  |  |  | 36.5 |  |
| O=C1/C(=C/c2ccc(Br)o2)CCC/C1=C\c1ccc(Br)o1 | 21.8 | 0 |  |  |  |  | 65.8 |  |
| Cc1ccsc1/C=C/C(=O)/C=C/c1sccc1C | 138 | 0 |  |  |  |  |  |  |
| O=C1/C(=C/c2ccc(Br)s2)CC/C1=C\c1ccc(Br)s1 |  | 0 |  |  |  | 9 |  |  |
| O=C1/C(=C/C=C/c2ccccc2)CCC/C1=C\C=C\c1ccccc1 | 61.5 | 0 | 49.9 | 29.4 |  | 24.3 |  | 15.6 |
| O=C(/C=C/c1ccc(F)cc1)/C=C/c1ccc(F)cc1 | 15.2 | 0 |  | 94.6 |  | 98.8 |  |  |
| O=C1/C(=C/c2ccc3ccccc3c2)CC/C1=C\c1ccc2ccccc2c1 |  | 0 |  |  |  |  |  | 38.1 |
| O=C(/C=C/c1ccccc1Cl)/C=C/c1ccccc1Cl |  | 0 |  | 59 |  |  | 8.6 |  |
| O=C(/C=C/c1ccccc1C(F)(F)F)/C=C/c1ccccc1C(F)(F)F | 0.35 | 0 |  | < 3.7 |  |  | < 10 |  |
| O=C1/C(=C/c2cccc(Br)c2)CCC/C1=C\c1cccc(Br)c1 |  | 0 | 15.7 | 15.9 |  | 11.5 |  |  |
| O=C(/C=C/c1ccc(Br)o1)/C=C/c1ccc(Br)o1 | 34.3 | 0 | 16.8 | 24.5 |  | 58.8 |  | 30.9 |
| CCOc1ccc(/C=C2\CC/C(=C\c3ccc(OCC)cc3)C2=O)cc1 |  | 0 | 24 |  |  |  |  |  |
| CCOc1ccc(/C=C2\CCC/C(=C\c3ccc(OCC)cc3)C2=O)cc1 |  | 0 |  |  |  | 5.6 | 85.8 |  |
| O=C1/C(=C/C=C/c2ccccc2)CC/C1=C\C=C\c1ccccc1 | 117 | 0 |  |  |  |  |  |  |
| O=C(/C=C/c1ccc2ccccc2c1)/C=C/c1ccc2ccccc2c1 |  | 0 |  |  |  |  | 69.2 | 39.7 |
| COc1cccc(/C=C2\CC/C(=C\c3cccc(OC)c3OC)C2=O)c1OC |  | 0 | 249 |  |  |  |  |  |
| O=C1/C(=C/c2ccc(F)cc2)CC/C1=C\c1ccc(F)cc1 |  | 0 | 1.2 |  |  |  |  |  |
| O=C1/C(=C/c2ccccc2Br)CC/C1=C\c1ccccc1Br | 24.7 | 0 |  | 109 | 32.8 |  |  |  |

| SMILES | IC50 (PC-3) [µM] | degraded at 45 h [1] [%] | IC50 (HeLa) [µM] | IC50 (KB (human)) [µM] | IC50 (CNE) [µM] | IC50 [2] [µM] | IC50 (HL-60 (human)) [µM] | IC50 (BGC-823) [µM] |
| --- | --- | --- | --- | --- | --- | --- | --- | --- |
| O=C1/C(=C/c2ccccc2Cl)CC/C1=C\c1ccccc1Cl |  | 0 |  | 96 |  |  | 87.2 |  |
| COc1cccc(/C=C/C(=O)/C=C/c2cccc(OC)c2OC)c1OC |  | 0 |  | 24.3 |  | 48 | 4.5 | 24.4 |
| COc1ccccc1/C=C/C(=O)/C=C/c1ccccc1OC |  | 0 | 161 | < 12.6 |  |  | < 12.6 |  |
| COc1cc(/C=C/C(=O)/C=C/c2cc(OC)c(OC)c(OC)c2)cc(OC)c1OC | 8.8 | 0 | 95 | 98.7 |  | 148 |  |  |
| COc1cccc(/C=C2\CCC/C(=C\c3cccc(OC)c3OC)C2=O)c1OC |  | 0 |  | 179 |  | 84.5 |  | 55.3 |
| C=CCOc1ccc(/C=C2\CCC/C(=C\c3ccc(OCC=C)c(OC)c3)C2=O)cc1OC |  | 0 |  | 102 |  |  |  |  |
| O=C1/C(=C/c2ccc(OC3CCCCO3)cc2)CCC/C1=C\c1ccc(OC2CCCCO2)cc1 (centres undefined) |  | 0 |  |  |  | 3.9 | 134 |  |
| CC(C)(C)c1ccc(/C=C2\CCC/C(=C\c3ccc(C(C)(C)C)cc3)C2=O)cc1 |  | 0 |  | 78.9 |  |  |  |  |
| O=C1/C(=C/c2ccc(F)cc2)CCC/C1=C\c1ccc(F)cc1 |  | 0 |  | 150 | 77.9 | 7.4 | 58.1 | 87.3 |
| O=C1/C(=C/c2ccccc2Br)CCC/C1=C\c1ccccc1Br |  | 0 |  | 55.3 |  |  |  |  |
| O=C1/C(=C/c2ccccc2Cl)CCC/C1=C\c1ccccc1Cl | 13.8 | 0 |  | 6.7 |  | 4.2 | 98.3 | 4.4 |
| O=C1/C(=C/c2ccccc2C(F)(F)F)CCC/C1=C\c1ccccc1C(F)(F)F |  | 0 | 46.3 | 54 |  |  |  |  |
| COc1ccccc1/C=C1\CC/C(=C\c2ccccc2OC)C1=O | 5.3 | 0 |  |  |  |  | 2.3 |  |
| Cc1ccc(C)c(/C=C/C(=O)/C=C/c2cc(C)ccc2C)c1 | 5.2 | 0 | 6.1 |  | 17.7 | 103 |  |  |
| O=C1/C(=C/c2ccc(OC3CCCCO3)cc2)CC/C1=C\c1ccc(OC2CCCCO2)cc1 (centres undefined) |  | 0 | 39.1 |  |  |  |  |  |
| CC(C)(C)c1ccc(/C=C/C(=O)/C=C/c2ccc(C(C)(C)C)cc2)cc1 | 12 | 0 | 21.8 |  | 89.8 |  |  |  |
| O=C1/C(=C/c2ccc3c(c2)OCO3)CC/C1=C\c1ccc2c(c1)OCO2 |  | 0 |  |  |  |  | 225 |  |
| O=C1/C(=C/c2ccccc2C(F)(F)F)CC/C1=C\c1ccccc1C(F)(F)F |  | 0 |  | < 9.34 |  | 213 |  |  |
| C=CCOc1cc(/C=C2\CC/C(=C\c3ccc(OC)c(OCC=C)c3)C2=O)ccc1OC |  | 0 |  |  |  |  |  | 32.6 |
| Cn1cccc1/C=C1\CC/C(=C\c2cccn2C)C1=O |  | 0 |  |  |  | 9.2 |  |  |
| O=C1/C(=C/c2ccccc2F)CCC/C1=C\c1ccccc1F | 45.8 | 0 | 15.5 | 74.1 | 130 |  |  |  |
| Cc1ccc(/C=C2\CCC/C(=C\c3ccc(C)s3)C2=O)s1 | 77.6 | 0 |  | 249 |  |  |  |  |
| Cn1cccc1/C=C1\CCC/C(=C\c2cccn2C)C1=O |  | 0 |  | 2.3 |  |  |  |  |
| Cc1ccc(C)c(/C=C2\CCC/C(=C\c3cc(C)ccc3C)C2=O)c1 |  | 0 |  | 35.3 |  |  |  |  |
| COc1cc(/C=C2\CCC/C(=C\c3ccc(O)c(OC)c3)C2=O)ccc1O [CYCLOVALONE] |  | 0 |  | < 10.1 | 17.6 | 4.6 |  |  |
| O=C1/C(=C/c2cccs2)CCC/C1=C\c1cccs1 [TENYLIDONE] |  | 0 |  | 86 |  |  |  |  |
